Consider 2 molecules from ChEMBL document CHEMBL3124820, “Design, synthesis and biological evaluation of hetero-aromatic moieties substituted pyrrole-2-carbonitrile derivatives as dipeptidyl peptidase IV inhibitors” (Eur J Med Chem, 2014).

For data set [1], the system named is Mus musculus. Nature of the data set: Antidiabetic activity in C57BKS db/db mouse assessed as blood glucose level at 15 mg/kg/day administered for 5 weeks followed by glucose challenge at 6 hrs starvation of post last dose measured at 120 mins by OGTT (reference value: 28.1 +/- 1.3 mmol/L). Type of data set: functional. Put shortly: (§1)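 C57BKS db/db mice received 5, 15 or 50 mg/kg/day for 5 weeks. Vehicle was 0.5% methylcellulose at 10 mL/kg/day. In week 5, mice were fasted 6 h and given an oral glucose load of 1.5 g/kg, then blood glucose was recorded over the glucose tolerance test. Data are mean ± SE, compared with Student's t-test.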

The subject of data set [2] is Mus musculus. The data set is described as follows: Antidiabetic activity in C57BKS db/db mouse assessed as blood glucose level at 15 mg/kg/day administered for 5 weeks followed by glucose challenge at 6 hrs starvation of post last dose measured at 90 mins by OGTT (reference value: 27.2 +/- 1.3 mmol/L). It is filed as functional. The method, boiled down:
as §1

Data set [3] deals with Mus musculus. The data set is described as follows: Antidiabetic activity in C57BKS db/db mouse assessed as blood glucose level at 15 mg/kg/day administered for 5 weeks followed by glucose challenge at 6 hrs starvation of post last dose measured at 60 mins by OGTT (reference value: 30.2 +/- 1.5 mmol/L). Type of data set: functional. Put shortly: as §1
The subject of data set [4] is Mus musculus. The data set is described as follows: Antidiabetic activity in C57BKS db/db mouse assessed as blood glucose level at 15 mg/kg/day administered for 5 weeks followed by glucose challenge at 6 hrs starvation of post last dose measured at 30 mins by OGTT (reference value: 46.6 +/- 2.2 mmol/L). Type of data set: functional. Put shortly: as §1
In data set [5] the test system is Mus musculus. The data set is described as follows: Antidiabetic activity in C57BKS db/db mouse assessed as blood glucose level at 15 mg/kg/day administered for 5 weeks followed by glucose challenge at 6 hrs starvation of post last dose measured immediately by OGTT (reference value: 25 +/- 1.2 mmol/L). Type of data set: functional. Put shortly: as §1
Data set [6] deals with Mus musculus. The data set is described as follows: Antidiabetic activity in ICR mouse assessed as decrease in blood glucose AUC (0 to 120 mins) at 30 mg/kg administered for 30 mins prior to glucose challenge measured after 4 hrs by OGTT relative to vehicle-treated control. It is filed as functional. Also on record: scale not given: the % may be the effect or the level left. The method, boiled down: (§2)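 ICR mice were fasted 16 h and given one dose in 0.5% methylcellulose vehicle (10 mL/kg). An oral glucose load of 2.5 g/kg followed; methods state 30 min after dosing, the figure legend 4 h.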

For data set [7], the target named is CYP2C9 (Homo sapiens, UniProt P11712). The data set is described as follows: Inhibition of CYP2C9 (unknown origin) at 100 uM relative to control. Type of data set: ADME.
Chain of CYP2C9 (P11712 whole entry): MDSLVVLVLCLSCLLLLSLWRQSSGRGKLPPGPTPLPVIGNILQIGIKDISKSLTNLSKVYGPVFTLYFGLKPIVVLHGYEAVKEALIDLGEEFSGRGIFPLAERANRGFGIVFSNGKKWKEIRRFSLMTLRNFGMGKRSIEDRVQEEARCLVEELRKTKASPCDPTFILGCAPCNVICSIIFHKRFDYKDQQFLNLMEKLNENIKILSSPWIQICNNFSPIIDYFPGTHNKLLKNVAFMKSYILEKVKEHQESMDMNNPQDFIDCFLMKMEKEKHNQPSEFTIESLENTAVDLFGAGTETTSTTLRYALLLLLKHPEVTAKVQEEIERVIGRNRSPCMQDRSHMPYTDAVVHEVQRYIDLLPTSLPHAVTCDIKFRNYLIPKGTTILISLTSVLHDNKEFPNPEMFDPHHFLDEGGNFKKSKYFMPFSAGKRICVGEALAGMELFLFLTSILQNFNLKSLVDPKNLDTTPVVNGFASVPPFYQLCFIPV
For data set [8], the target named is Cytochrome P450 3A4 (Homo sapiens, UniProt P08684). The data set is described as follows: Inhibition of CYP3A4 (unknown origin). Type of data set: ADME.
Chain of Cytochrome P450 3A4 (P08684 whole entry): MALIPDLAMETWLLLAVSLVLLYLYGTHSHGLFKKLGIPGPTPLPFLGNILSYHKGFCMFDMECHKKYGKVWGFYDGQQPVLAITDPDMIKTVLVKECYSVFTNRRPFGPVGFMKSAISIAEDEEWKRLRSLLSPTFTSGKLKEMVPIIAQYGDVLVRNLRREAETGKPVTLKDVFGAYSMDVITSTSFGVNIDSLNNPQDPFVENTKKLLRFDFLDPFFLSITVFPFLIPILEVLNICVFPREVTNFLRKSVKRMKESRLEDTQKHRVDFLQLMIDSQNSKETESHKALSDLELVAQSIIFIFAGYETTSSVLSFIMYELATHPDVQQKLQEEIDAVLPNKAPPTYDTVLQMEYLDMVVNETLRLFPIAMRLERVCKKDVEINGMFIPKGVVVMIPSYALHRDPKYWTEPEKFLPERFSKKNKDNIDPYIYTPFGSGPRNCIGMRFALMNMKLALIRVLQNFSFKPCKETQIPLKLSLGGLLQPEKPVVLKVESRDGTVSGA
A short description of data set [9]: Oral bioavailability in Sprague-Dawley rat at 20 mg/kg. It is filed as ADME, organism-based. The settings on record: in vivo. The method, boiled down: (§3)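 Sprague-Dawley rats were dosed orally or intravenously, and blood was sampled after dosing. Plasma was separated by centrifugation and deproteinized with methanol containing an internal standard. The supernatant was diluted with methanol, centrifuged again and quantified by LC/MS/MS.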

The nature of data set [10]: Apparent clearance in Sprague-Dawley rat at 5 mg/kg, iv. Type of data set: ADME, organism-based. On the set-up: dose 5 mg/kg, route intravenous. Conditions: in vivo, read-out: CL(app) (converted). The method, boiled down:
as §3

Data set [11] can be described thus: Half life in Sprague-Dawley rat at 5 mg/kg, iv. It is filed as ADME, organism-based. Also on record: dose 5 mg/kg, route intravenous. Conditions: in vivo. The method, boiled down: as §3
Data set [12] can be described thus: Half life in Sprague-Dawley rat at 20 mg/kg, po. Also on record: dose 20 mg/kg, route oral. The settings on record: in vivo. Type of data set: ADME, organism-based. The method, boiled down:
as §3

Data set [13] can be described thus: Mean residence time in Sprague-Dawley rat at 5 mg/kg, iv. It is filed as ADME, organism-based. Also on record: dose 5 mg/kg, route intravenous. Conditions: in vivo. Put shortly:
as §3

Data set [14] is described as follows: Mean residence time in Sprague-Dawley rat at 20 mg/kg, po. Type of data set: ADME, organism-based. Also on record: dose 20 mg/kg, route oral. The settings on record: in vivo. Put shortly:
as §3

Data set [15] can be described thus: AUC (0 to infinity) in Sprague-Dawley rat at 5 mg/kg, iv. It is filed as ADME, organism-based. Also on record: time infinity, dose 5 mg/kg, route intravenous. The settings on record: plasma. The method, boiled down: as §3
Data set [16] is described as follows: AUC (0 to infinity) in Sprague-Dawley rat at 20 mg/kg, po. Type of data set: ADME, organism-based. On the set-up: time infinity, dose 20 mg/kg, route oral. Conditions: plasma. Put shortly:
as §3

Data set [17] is described as follows: AUC (0 to t) in Sprague-Dawley rat at 5 mg/kg, iv. Type of data set: ADME, organism-based. On the set-up: dose 5 mg/kg, route intravenous. The settings on record: plasma. Put shortly: as §3
The nature of data set [18]: AUC (0 to t) in Sprague-Dawley rat at 20 mg/kg, po. Type of data set: ADME, organism-based. On the set-up: dose 20 mg/kg, route oral. Conditions: plasma. The method, boiled down:
as §3

A short description of data set [19]: Cmax in Sprague-Dawley rat at 5 mg/kg, iv. Conditions: in vivo. Type of data set: ADME, organism-based. On the set-up: dose 5 mg/kg, route intravenous. The method, boiled down: as §3
Data set [20] can be described thus: Cmax in Sprague-Dawley rat at 20 mg/kg, po. Type of data set: ADME, organism-based. Also on record: dose 20 mg/kg, route oral. The settings on record: in vivo. Put shortly:
as §3

A short description of data set [21]: Tmax in Sprague-Dawley rat at 5 mg/kg, iv. It is filed as ADME, organism-based. Also on record: dose 5 mg/kg, route intravenous. Conditions: in vivo. The method, boiled down:
as §3

The nature of data set [22]: Tmax in Sprague-Dawley rat at 20 mg/kg, po. It is filed as ADME, organism-based. On the set-up: dose 20 mg/kg, route oral. The settings on record: in vivo. Put shortly: as §3
For data set [23], the system named is Mus musculus. Nature of the data set: Antidiabetic activity in ICR mouse assessed as decrease in blood glucose AUC (0 to 120 mins) administered for 30 mins prior to glucose challenge measured after 4 hrs by OGTT. It is filed as functional, organism-based. Put shortly:
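ICR mice fasted 16 h, then given a single dose of 15 or 50 mg/kg; vehicle 0.5% methylcellulose (10 mL/kg), LAF237 30 mg/kg as positive control. Oral glucose 2.5 g/kg given 30 min after dosing (legend says 4 h). Blood glucose read at 0, 15, 30, 60, 90, 120 min for AUC0–120. Mean ± SE, n = 10; Student's t-test.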

Data set [24] has as its system Mus musculus. The data set is described as follows: Antidiabetic activity in ICR mouse assessed as decrease in blood glucose AUC (0 to 120 mins) at 50 mg/kg administered for 30 mins prior to glucose challenge measured after 4 hrs by OGTT relative to vehicle-treated control. Type of data set: functional. Also on record: scale not given: the % may be the effect or the level left. Put shortly: as §2

Data set [25] has as its system Mus musculus. Nature of the data set: Antidiabetic activity in ICR mouse assessed as decrease in blood glucose AUC (0 to 120 mins) at 15 mg/kg administered for 30 mins prior to glucose challenge measured after 4 hrs by OGTT relative to vehicle-treated control. On the set-up: scale not given: the % may be the effect or the level left. Type of data set: functional. The method, boiled down: as §2

For the molecule `N#C[C@@H]1CCCN1C(=O)CNC12CC3CC(CC(O)(C3)C1)C2` [VILDAGLIPTIN], the Activity is 21.4 mmol/L in data set [1]; 20.7 mmol/L in data set [2]; 21 mmol/L in data set [3]; 31.3 mmol/L in [4]; 17.9 mmol/L in data set [5]; 19.9% in data set [6].

The term inhibition denotes the change of the read-out against control, counted positive when it falls. For orientation: IC50 means the concentration at which inhibition is half-maximal. What is called bioavailability is the share of a dose that reaches the circulation, judged against a reference dose that is usually intravenous. Broadly, the half-life is the time in which the quantity being followed falls by half. By MRT is commonly meant the average time that molecules of a dose stay in the body. In general, AUC(0-inf) refers to total exposure, with the tail of the curve extrapolated. As a reminder, the AUC(0-t) is the area under the concentration-time curve up to a stated or last time point. One may read the Cmax as the peak of the concentration-time curve. The Tmax is the time at which the peak concentration occurs. Turning to `N#C[C@@H]1C[C@H](F)CN1C(=O)[C@@H](N)Cc1cc2c(cc1Br)OCO2`, the inhibition at 100 µM in data set [7] is -20.3%. In data set [8], this molecule came in with an IC50 of 2200 nM. Besides, in data set [9], the bioavailability was 16.8%. In [10], the clearance is 43.5 mL/min/kg. For the same molecule, the half-life in [11] is 37.8 min; in data set [12], 218 min. For the same molecule, the figures for the MRT in data set [13] and in [14] were 33 min and 3.15 h, respectively. Moreover, the results for the AUC(0-inf) in data set [15] and in data set [16] were 1920 ng·h/mL and 1580 ng·h/mL, respectively. For the same molecule, the AUC(0-t) amounted to 1920 ng·h/mL in data set [17] and 1290 ng·h/mL in data set [18]. Besides, the peak concentration (Cmax) in data set [19] amounted to 2030 ng/mL; in data set [20], 2200 ng/mL. Moreover, the Tmax in data set [21] and in data set [22] was 18 min in each case. Moreover, the Activity result was “Dose-dependent effect” in data set [23], 23.6% in data set [24] and 12.2% in data set [25].
